# Assay results from ChEMBL document CHEMBL2401624, “Synthesis and biological evaluation of novel substituted pyrrolo[1,2-a]quinoxaline derivatives as inhibitors of the human protein kinase CK2” (Eur J Med Chem, 2013).
# Assays:
# Jurkat [1] = test: Selectivity index, ratio of CC50 for human PHA-activated PBMC to CC50 for human Jurkat cells
# Jurkat [2] = test: Antiproliferative activity against human Jurkat cells after 1 to 3 days by MTS assay; type: functional
# Method in brief: (§1)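 Leukemic lines grown in RPMI 1640 with 10% FCS, penicillin/streptomycin and L-glutamine at 37°C, 5% CO2. Cells washed twice in PBS, plated in quadruplicate with compound at 0, 1, 5, 10, 20 and 50 µM for 1, 2 and 3 days. MTS added for 3 h at 37°C, absorbance read at 490 nm. CC50 after 3 days by linear regression, mean ± SD of 3 independent experiments.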
# MV4-11 [3] = test: Antiproliferative activity against human MV4-11 cells after 1 to 3 days by MTS assay; type: functional; method in brief: as §1
# [4] = Cytotoxicity against human PHA-activated PBMC after 1 to 3 days by MTS assay; type: cell-based
# Method in brief: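 PBMNC from blood of healthy volunteers, isolated by Ficoll gradient centrifugation and stimulated with PHA (5 µg/mL). Cells washed in PBS, plated in quadruplicate with compound at 0, 1, 5, 10, 20 and 50 µM for 1 to 3 days. MTS read at 490 nm after 3 h at 37°C. CC50 at day 3 by linear regression, mean ± SD of 3 independent experiments.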
# Casein kinase II = Casein kinase II (Homo sapiens, UniProt P19784+P67870+P68400); test: Inhibition of human recombinant CK2 expressed in Escherichia coli BL21(DE3) using RRRDDDSDDD as substrate after 15 mins by capillary electrophoretic analysis
# K562 = test: Antiproliferative activity against human K562 cells after 1 to 3 days by MTS assay; type: functional; method in brief: as §1
# U-937 = test: Antiproliferative activity against human U937 cells after 1 to 3 days by MTS assay; type: functional; method in brief: as §1
# MV4-11 [5] = test: Selectivity index, ratio of CC50 for human PHA-activated PBMC to CC50 for human MV4-11 cells
# Casein kinase II, sequence (P67870 whole entry): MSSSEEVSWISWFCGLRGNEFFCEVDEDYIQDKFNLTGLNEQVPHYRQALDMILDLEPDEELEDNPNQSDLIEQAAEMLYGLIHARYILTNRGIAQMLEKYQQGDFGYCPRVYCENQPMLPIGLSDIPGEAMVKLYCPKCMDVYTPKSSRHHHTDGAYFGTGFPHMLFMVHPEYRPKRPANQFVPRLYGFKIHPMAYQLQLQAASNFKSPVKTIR
# Casein kinase II, sequence (P68400 whole entry): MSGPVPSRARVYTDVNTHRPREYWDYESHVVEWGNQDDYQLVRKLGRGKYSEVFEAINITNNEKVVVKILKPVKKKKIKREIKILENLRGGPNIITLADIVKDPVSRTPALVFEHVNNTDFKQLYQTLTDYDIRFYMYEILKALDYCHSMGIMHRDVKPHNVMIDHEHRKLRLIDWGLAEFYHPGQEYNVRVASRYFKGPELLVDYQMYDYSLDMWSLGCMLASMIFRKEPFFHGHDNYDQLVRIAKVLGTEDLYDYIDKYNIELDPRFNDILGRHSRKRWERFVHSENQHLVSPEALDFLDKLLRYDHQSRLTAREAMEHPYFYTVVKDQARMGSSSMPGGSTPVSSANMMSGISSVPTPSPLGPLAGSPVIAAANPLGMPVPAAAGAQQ
# Casein kinase II, sequence (P19784 whole entry): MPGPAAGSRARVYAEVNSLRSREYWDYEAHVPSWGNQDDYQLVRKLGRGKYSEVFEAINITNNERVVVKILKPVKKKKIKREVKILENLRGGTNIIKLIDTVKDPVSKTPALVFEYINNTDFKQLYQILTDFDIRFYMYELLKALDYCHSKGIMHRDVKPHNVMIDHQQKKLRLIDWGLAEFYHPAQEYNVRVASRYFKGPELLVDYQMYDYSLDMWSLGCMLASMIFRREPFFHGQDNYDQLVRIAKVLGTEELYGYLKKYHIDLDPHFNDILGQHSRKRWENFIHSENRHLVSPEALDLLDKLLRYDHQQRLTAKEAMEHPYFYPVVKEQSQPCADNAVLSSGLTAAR
Structure (SMILES),IC50 (Casein kinase II) [nM],Selectivity Index (Jurkat [1]),CC50 (Jurkat [2]) [µM],CC50 (MV4-11 [3]) [µM],CC50 [4] [µM],CC50 (K562) [µM],CC50 (U-937) [µM],Selectivity Index (MV4-11 [5])
O=C(O)c1nc2cc(Nc3cccc(Cl)c3)ccc2n2cccc12,982,1.6,31.4,47,> 50,> 50,39.2,
C#Cc1cccc(Nc2ccc3c(c2)nc(C(=O)O)c2cccn23)c1,850,,,,,,,
Nc1cccc(C#Cc2ccc3c(c2)nc(C(=O)O)c2cccn23)c1,8250,,,,,,,
O=C(O)c1cc2c(Nc3cccc(Cl)c3)nc3ccccc3n2c1,4280,,> 50,> 50,> 50,> 50,> 50,
O=C(O)c1ccn2c1c(Nc1cccc(Cl)c1)nc1ccccc12,49,,> 50,> 50,> 50,42,47.7,
C#Cc1cccc(Nc2nc3ccccc3n3ccc(C(=O)O)c23)c1,134,,> 50,> 50,> 50,> 50,> 50,
O=C(O)c1ccc2c(c1)nc(Nc1cccc(Cl)c1)c1cccn12,118,,> 50,20,> 50,> 50,> 50,>2.5
O=C(O)c1ccc2nc(Nc3cccc(Cl)c3)c3cccn3c2c1,834,,> 50,> 50,> 50,> 50,> 50,
O=c1oc2c(O)c(O)cc3c(=O)oc4c(O)c(O)cc1c4c23 [ELLAGIC ACID],40,,,,,,,
O=C(O)c1ccc2c(c1)nc(Nc1cccc(Cl)c1)c1ccncc12 [SILMITASERTIB],,,4.5,3,50,7,4.2,

# The next lines start with results.
IC50 (Casein kinase II) [nM],Structure (SMILES),Selectivity Index (Jurkat [1]),CC50 (Jurkat [2]) [µM],CC50 (MV4-11 [3]) [µM],CC50 [4] [µM],CC50 (K562) [µM],CC50 (U-937) [µM],Selectivity Index (MV4-11 [5])
1570,O=C(O)c1ccc2c(c1)nc(Nc1cccc(Cl)c1)c1cc(-c3cccnc3)cn12,,,,,,,
890,C#Cc1cccc(Nc2nc3cc(C(=O)O)ccc3n3cc(-c4cccnc4)cc23)c1,,,,,,,
1890,C#Cc1cccc(Nc2nc3ccccc3n3cc(C(=O)O)cc23)c1,,41,> 50,> 50,> 50,> 50,
78,C#Cc1cccc(Nc2nc3cc(C(=O)O)ccc3n3cccc23)c1,,> 50,20,> 50,> 50,> 50,>2.5
834,C#Cc1cccc(Nc2nc3ccc(C(=O)O)cc3n3cccc23)c1,,> 50,> 50,> 50,> 50,> 50,
